Assay results published in ChEMBL document CHEMBL1139758, “Second generation of alpha-tocopherol analogs-nitric oxide donors: Synthesis, physicochemical, and biological characterization” (Bioorg Med Chem, 2007).

Assays:
[1] = test system: Aorta; assay: Vasodilation of noradrenaline-induced contraction of Wistar Kyoto rat thoracic aorta at 20 uM; format: functional
Procedure, shortened: (§1)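 Thoracic aorta rings (4 mm) from heparinized, pentobarbital-anaesthetized (40 mg/kg ip) Wistar Kyoto rats (250–300 g). Compounds added in DMSO to the organ bath once contraction reached a plateau; α-tocopherol, Trolox and vehicle served as controls. Where used, ODQ (1 µM) was added at least 10 min before the compound.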

[2] = test system: Aorta; assay: Vasodilation of noradrenaline-induced contraction of Wistar Kyoto rat thoracic aorta at 10 uM; format: functional; procedure, shortened: as §1
[3] = test system: J774; assay: Cytotoxicity against mouse J774 cells by MTT assay; format: cell-based
Procedure, shortened: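 J774.1 macrophages, kept in DMEM with 10% heat-inactivated FCS, seeded 1 × 10^5/well in RPMI with fetal serum and left to attach 48 h (37 °C, 5% CO2). Compounds at 1–500 µM for 24 h. Viability by MTT reduction (0.2 mg/mL, 3 h, 37 °C), formazan in DMSO, A560.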

[4] = test system: THP-1; assay: Cytotoxicity against human THP1 cells by MTT assay; format: functional, cell-based
Procedure, shortened: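 Phorbol ester (100 ng/mL)-differentiated THP-1 cells, seeded 1 × 10^5/well in RPMI with fetal serum, attached 48 h at 37 °C in 5% CO2, then exposed 24 h to compounds at 1–500 µM. MTT added to 0.2 mg/mL for 3 h at 37 °C, formazan dissolved in DMSO, A560 read. IC50 is the concentration halving control absorbance; mean of at least three determinations.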

**Q.** How did the Activity [1] turn out when `CC(=O)Oc1c(C)c(C)c2c(c1C)CCC(C)(C(=O)O)O2` (stereo not given) was run?
**A.** 0%

**Q.** `Cc1c(C)c2c(c(C)c1OCc1c(S(=O)(=O)c3ccccc3)no[n+]1[O-])CCC(C)(CCCC(C)CCCC(C)CCCC(C)C)O2` (stereo not given) was tested. Which Activity [2] did it give?
**A.** 15%

**Q.** `Cc1c(C)c2c(c(C)c1O)CC[C@@](C)(CCC[C@H](C)CCC[C@H](C)CCCC(C)C)O2` [ALPHA-TOCOPHEROL] was tested. Which IC50 [3] did it give?
**A.** > 500 µM

**Q.** And the IC50 [4]?
**A.** > 500 µM

**Q.** How did the Activity [1] turn out when `CC(=O)Oc1c(C)c(C)c2c(c1C)CCC(C)(CCCC(C)CCCC(C)CCCC(C)C)O2` (stereo not drawn) [alpha-TOCHOPHERYL ACETATE] was run?
**A.** 0%
